Assay results: article PMC4885662 (The Laryngoscope, 2014)
Where two headings read alike, the source gives them in different places.

Legend:
inner hair cells = experiment: Inner hair cell counts in organ of Corti whole-mounts; format: in vivo, guinea pig; conditions: 1.5 mg/kg systemic; after day 28
Method in brief: (§1)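 Guinea pigs were dosed intratympanically (bulla filled; water for injection in the opposite ear) or intraperitoneally daily for 3 days. After the day-28 audiometry they were perfused with 4% buffered PFA. Cochleae were decapsulated and stained 30 min at room temperature with phalloidin-TRITC (0.3 µg/ml) and Hoechst 33342 (0.05 mg/ml), then imaged by confocal microscopy. Hair cells were counted in 3 random 200 μm segments per turn, as viable/(viable+missing) percentage.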

peritoneum = experiment: Histologic analysis of the peritoneum after i.p. application; format: in vivo, guinea pig; conditions: selected animals
guinea pigs [1] = format: in vivo, guinea pig; conditions: for Click threshold shift, difference as compared to the control group: single shot, vs water for injection ear
[2] = cited from earlier work
guinea pigs [3] = format: in vivo, guinea pig; conditions: for Hearing threshold at 4 kHz / Hearing threshold at 8 kHz / Hearing threshold at 16 kHz / Hearing threshold at 32 kHz / Mean hearing threshold at 1 kHz / Mean hearing threshold at 2 kHz: day 28
[4] = Body weight after systemic application; format: in vivo, guinea pig
outer hair cells = experiment: Outer hair cell counts in organ of Corti whole-mounts; format: in vivo, guinea pig; conditions: for Outer hair cell counts, 2nd turn / Outer hair cell counts, 3rd turn / Outer hair cell counts, apex / Outer hair cell counts, basal turn: after day 28
Method in brief: as §1

Structure (SMILES): CNCC(Cl)c1ccc(OC(C)=O)cc1.Cl (centres unmarked) [CpdA, 2-(4-acetoxyphenyl)-2-chloro-N-methyl-ethylammonium chloride]
- Inner hair cell counts, 2nd turn (inner hair cells): 99.6 ± 1.3%
- Inner hair cell counts, 3rd turn (inner hair cells): 99.7 ± 1.2%
- Histologic analysis of the peritoneum (peritoneum): did not show any inflammatory or necrotic alterations
- Click threshold shift, difference as compared to the control group (guinea pigs [1]; 1 mM IT): 28 dB
- Difference in click threshold shift vs control, day 28 (guinea pigs [1]; 1 mM IT): 19 dB
- Change in click hearing thresholds as compared to baseline (guinea pigs [1]; 1.5 mg/kg intraperitoneally on three consecutive days): did not result in clinically relevant or statistically significant changes
- Change in click hearing thresholds as compared to baseline (guinea pigs [1]; 4.5 mg/kg intraperitoneally on three consecutive days): did not result in clinically relevant or statistically significant changes
- Click threshold shift, difference as compared to the control group (guinea pigs [1]; 10 mM IT): 21 dB
- Difference in click threshold shift vs control, day 28 (guinea pigs [1]; 10 mM IT): 12 dB
- Stability in buffered solutions [2]: instability
- Hearing threshold at 4 kHz (guinea pigs [3]; 1 mM IT): 57.5 dB SPL
- Hearing threshold at 8 kHz (guinea pigs [3]; 1 mM IT): 40.8 dB SPL
- Hearing threshold at 16 kHz (guinea pigs [3]; 1 mM IT): 32.5 dB SPL
- Hearing threshold at 32 kHz (guinea pigs [3]; 1 mM IT): 50 dB SPL
- Mean hearing threshold at 1 kHz (guinea pigs [3]; 1 mM IT): 56.7 dB SPL
- Mean hearing threshold at 2 kHz (guinea pigs [3]; 1 mM IT): 55 dB
- Frequency-specific ABR threshold shift vs baseline (guinea pigs [3]; 1.5 mg/kg intraperitoneally, day 21, p=0.048): 5 dB
- Hearing threshold at 4 kHz (guinea pigs [3]; 10 mM IT): 49.2 dB SPL
- Hearing threshold at 8 kHz (guinea pigs [3]; 10 mM IT): 35 dB SPL
- Hearing threshold at 16 kHz (guinea pigs [3]; 10 mM IT): 35 dB SPL
- Hearing threshold at 32 kHz (guinea pigs [3]; 10 mM IT): 66.7 dB SPL
- Mean hearing threshold at 1 kHz (guinea pigs [3]; 10 mM IT): 44.2 dB SPL
- Mean hearing threshold at 2 kHz (guinea pigs [3]; 10 mM IT): 40 dB
- Body weight [4]: weight loss was also observed
- Outer hair cell counts, 2nd turn (outer hair cells; 1 mM IT): 99.5 ± 1.3%
- Outer hair cell counts, 3rd turn (outer hair cells; 1 mM IT): 99.0 ± 3.5%
- Outer hair cell counts, apex (outer hair cells; 1 mM IT): 95.2 ± 7.5%
- Outer hair cell counts, basal turn (outer hair cells; 1 mM IT): 99.5 ± 1.4%
- Outer hair cell counts, 2nd turn (outer hair cells; 1.5 mg/kg systemic): 99.8 ± 1.3%
- Outer hair cell counts, 3rd turn (outer hair cells; 1.5 mg/kg systemic): 97.7 ± 6.4%
- Outer hair cell counts, apex (outer hair cells; 1.5 mg/kg systemic): 93.8 ± 9.3%
- Outer hair cell counts, basal turn (outer hair cells; 1.5 mg/kg systemic): 99.6 ± 1.2%
- Outer hair cell counts, 2nd turn (outer hair cells; 4.5 mg/kg systemic): 99.7 ± 1.3%
- Outer hair cell counts, 3rd turn (outer hair cells; 4.5 mg/kg systemic): 98.5 ± 3.5%
- Outer hair cell counts, apex (outer hair cells; 4.5 mg/kg systemic): 98.5 ± 3.0%
- Outer hair cell counts, basal turn (outer hair cells; 4.5 mg/kg systemic): 99.9 ± 0.6%
- Outer hair cell counts, 2nd turn (outer hair cells; 10 mM IT): 98.4 ± 2.4%
- Outer hair cell counts, 3rd turn (outer hair cells; 10 mM IT): 98.8 ± 3.3%
- Outer hair cell counts, apex (outer hair cells; 10 mM IT): 97.7 ± 4.2%
- Outer hair cell counts, basal turn (outer hair cells; 10 mM IT): 99.6 ± 1.3%
- Loss of outer or inner hair cells (outer hair cells; any of the treatment groups (IT and systemic)): did not result in a statistically significant loss
